From ChEMBL document CHEMBL4152204, “Discovery of N-hydroxy-3-alkoxybenzamides as direct acid sphingomyelinase inhibitors using a ligand-based pharmacophore model” (Eur J Med Chem, 2018)
The source made the active and inactive calls. No cut-off for these calls is given here.

Tests used:
[1] = target: T1, Sphingomyelin phosphodiesterase (Mus musculus) (UniProt Q04519); assay: Inhibition of acid sphingomyelinase in mouse NIH/3T3 cells assessed as decrease in ceramide levels after 20 hrs by LC-MS/MS analysis; format: cell-based
T1 sequence (whole entry): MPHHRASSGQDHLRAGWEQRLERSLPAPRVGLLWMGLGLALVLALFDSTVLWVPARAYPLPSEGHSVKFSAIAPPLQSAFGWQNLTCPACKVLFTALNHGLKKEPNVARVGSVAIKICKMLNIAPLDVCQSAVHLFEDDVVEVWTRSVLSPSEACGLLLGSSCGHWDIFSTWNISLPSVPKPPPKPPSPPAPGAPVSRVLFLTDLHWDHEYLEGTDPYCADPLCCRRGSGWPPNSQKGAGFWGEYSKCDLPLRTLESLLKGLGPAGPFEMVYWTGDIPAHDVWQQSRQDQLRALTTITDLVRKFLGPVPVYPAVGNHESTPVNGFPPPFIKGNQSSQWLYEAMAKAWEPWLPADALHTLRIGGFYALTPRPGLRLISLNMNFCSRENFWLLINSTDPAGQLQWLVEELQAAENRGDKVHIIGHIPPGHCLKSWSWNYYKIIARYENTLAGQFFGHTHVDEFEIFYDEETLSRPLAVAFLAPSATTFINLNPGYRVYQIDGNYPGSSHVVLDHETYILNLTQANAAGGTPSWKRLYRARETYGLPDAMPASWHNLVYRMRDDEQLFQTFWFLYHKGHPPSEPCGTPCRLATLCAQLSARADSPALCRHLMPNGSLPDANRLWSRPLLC
How it was run: (§1)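 NIH3T3 cells in DMEM with 10% FBS, 37 °C, 5% CO₂; at 90% confluence given fresh medium plus inhibitor (5, 10, 20 µM) for 20 h; total ceramides and sphingomyelin quantified by LC-MS-MS versus untreated control; mean ± SD of three independent experiments, Student's t-test.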

NIH3T3 [2] = assay: Cytoprotective activity against UV-induced apoptosis in mouse NIH/3T3 cells assessed as early apoptotic cells at 20 uM preincubated for 20 hrs followed by UV irradiation for 5 mins and measured after 24 hrs by flow cytometric analysis (reference value: 79.5%); format: functional
[3] = target: T1, Sphingomyelin phosphodiesterase (Mus musculus); assay: Inhibition of acid sphingomyelinase in mouse NIH/3T3 cells assessed as ceramide levels at 10 uM after 20 hrs by LC-MS/MS analysis relative to control; format: cell-based; how it was run: as §1
NIH3T3 [4] = assay: Cytoprotective activity against UV-induced apoptosis in mouse NIH/3T3 cells assessed as necrotic cells at 40 uM preincubated for 20 hrs followed by UV irradiation for 5 mins and measured after 24 hrs by flow cytometric analysis (reference value: 1.5%); format: functional
[5] = target: T1, Sphingomyelin phosphodiesterase (Mus musculus); assay: Inhibition of UV-induced ceramide production in mouse NIH/3T3 cells by LC-MS/MS analysis; format: cell-based
How it was run: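 Ceramide in the UV-apoptosis setup: NIH3T3 cells pretreated with inhibitor 20 h, UV 315 nm 0.29 mW/cm² 5 min, further 24 h with inhibitor; ceramide quantified (pmol/mg) by LC-MS-MS; amitriptyline as positive control; mean ± SD of three independent experiments.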

NIH3T3 [6] = assay: Inhibition of LPS-induced IL-8 production in mouse NIH/3T3 cells at 2.5 uM preincubated for 20 hrs followed by LPS-stimulation and measured after 6 hrs by ELISA; format: functional, cell-based
How it was run: (§2)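 NIH3T3 cells (DMEM, 10% FBS) seeded at 2*10⁵ per well overnight, inhibitor 20 h, then LPS to 50 ng/mL for a further 6 h; IL-6 or IL-8 measured by ELISA; compared with LPS-only and control groups.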

[7] = target: T2, Sphingomyelin phosphodiesterase (Homo sapiens, UniProt P17405); assay: Inhibition of acid sphingomyelinase in human HuH7 cell lysate using NBD-sphingomyelin as substrate after 30 mins by TLC based fluorescence assay
T2 sequence (P17405 whole entry): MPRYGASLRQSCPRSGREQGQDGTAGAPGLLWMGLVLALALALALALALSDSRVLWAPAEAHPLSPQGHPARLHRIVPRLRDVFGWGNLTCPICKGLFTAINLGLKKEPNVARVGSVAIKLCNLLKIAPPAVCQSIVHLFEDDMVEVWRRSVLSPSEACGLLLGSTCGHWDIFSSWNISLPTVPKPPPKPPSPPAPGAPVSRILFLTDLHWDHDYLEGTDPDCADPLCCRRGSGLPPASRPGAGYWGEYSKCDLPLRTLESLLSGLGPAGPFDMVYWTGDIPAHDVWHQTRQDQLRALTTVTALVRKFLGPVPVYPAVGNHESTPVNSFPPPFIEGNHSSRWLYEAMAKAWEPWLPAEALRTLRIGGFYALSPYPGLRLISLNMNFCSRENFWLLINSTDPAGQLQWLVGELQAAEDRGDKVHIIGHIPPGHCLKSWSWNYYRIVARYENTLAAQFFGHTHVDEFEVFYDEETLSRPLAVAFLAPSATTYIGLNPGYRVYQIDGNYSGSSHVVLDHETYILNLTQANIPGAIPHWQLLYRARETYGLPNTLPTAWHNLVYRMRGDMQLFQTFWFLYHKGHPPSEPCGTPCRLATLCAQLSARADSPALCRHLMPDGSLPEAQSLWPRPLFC

NIH3T3 [8] = assay: Cytoprotective activity against UV-induced apoptosis in mouse NIH/3T3 cells assessed as necrotic cells at 20 uM preincubated for 20 hrs followed by UV irradiation for 5 mins and measured after 24 hrs by flow cytometric analysis (reference value: 1.5%); format: functional
[9] = target: T1, Sphingomyelin phosphodiesterase (Mus musculus); assay: Inhibition of acid sphingomyelinase in mouse NIH/3T3 cells assessed as ceramide levels at 5 uM after 20 hrs by LC-MS/MS analysis relative to control; format: cell-based; how it was run: as §1
NIH3T3 [10] = assay: Cytoprotective activity against UV-induced apoptosis in mouse NIH/3T3 cells assessed as late apoptotic cells at 60 uM preincubated for 20 hrs followed by UV irradiation for 5 mins and measured after 24 hrs by flow cytometric analysis (reference value: 6.4%); format: functional
NIH3T3 [11] = assay: Cytoprotective activity against UV-induced apoptosis in mouse NIH/3T3 cells assessed as early apoptotic cells at 40 uM preincubated for 20 hrs followed by UV irradiation for 5 mins and measured after 24 hrs by flow cytometric analysis (reference value: 79.5%); format: functional
NIH3T3 [12] = assay: Cytoprotective activity against UV-induced apoptosis in mouse NIH/3T3 cells assessed as necrotic cells at 10 uM preincubated for 20 hrs followed by UV irradiation for 5 mins and measured after 24 hrs by flow cytometric analysis (reference value: 1.5%); format: functional
NIH3T3 [13] = assay: Inhibition of LPS-induced IL-8 production in mouse NIH/3T3 cells preincubated for 20 hrs followed by LPS-stimulation and measured after 6 hrs by ELISA; format: functional, cell-based; how it was run: as §2
NIH3T3 [14] = assay: Cytoprotective activity against UV-induced apoptosis in mouse NIH/3T3 cells assessed as late apoptotic cells at 40 uM preincubated for 20 hrs followed by UV irradiation for 5 mins and measured after 24 hrs by flow cytometric analysis (reference value: 6.4%); format: functional
NIH3T3 [15] = assay: Cytoprotective activity against UV-induced apoptosis in mouse NIH/3T3 cells assessed as late apoptotic cells at 10 uM preincubated for 20 hrs followed by UV irradiation for 5 mins and measured after 24 hrs by flow cytometric analysis (reference value: 6.4%); format: functional

inhibition [1]: Dose-dependent effect | inhibition [3]: 37% | inhibition [5]: Dose-dependent effect | IC50 [7]: 480 nM | inhibition [9]: 26.1%
SMILES: CCCCCCCCCCOc1cc(C(=O)NO)ccc1OC
Activity (NIH3T3 [2]): 36.8% | Activity (NIH3T3 [4]): 0.1% | inhibition (NIH3T3 [6]): inactive | Activity (NIH3T3 [8]): 0.2% | Activity (NIH3T3 [10]): 7.5% | Activity (NIH3T3 [11]): 41.1% | Activity (NIH3T3 [12]): 0% | inhibition (NIH3T3 [13]): Dose-dependent effect | Activity (NIH3T3 [14]): 7.9% | Activity (NIH3T3 [15]): 11%
